# Source: paper PMC4222540 (Biochemistry, 2014)
# T1: cPAH D139N (Chromobacterium violaceum, UniProt P30967, D139N)
# T1 sequence (P30967 1-297 D139N): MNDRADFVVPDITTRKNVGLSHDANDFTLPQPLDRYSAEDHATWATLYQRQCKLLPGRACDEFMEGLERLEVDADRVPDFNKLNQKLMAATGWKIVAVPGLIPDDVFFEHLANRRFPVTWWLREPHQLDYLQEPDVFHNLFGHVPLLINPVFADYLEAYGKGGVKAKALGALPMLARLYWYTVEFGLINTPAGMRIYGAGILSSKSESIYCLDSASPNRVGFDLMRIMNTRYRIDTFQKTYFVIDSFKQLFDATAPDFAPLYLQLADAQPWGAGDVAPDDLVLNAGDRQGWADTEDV
# T2: cPAH D139E (Chromobacterium violaceum, UniProt P30967, D139E)
# T2 sequence (P30967 1-297 D139E): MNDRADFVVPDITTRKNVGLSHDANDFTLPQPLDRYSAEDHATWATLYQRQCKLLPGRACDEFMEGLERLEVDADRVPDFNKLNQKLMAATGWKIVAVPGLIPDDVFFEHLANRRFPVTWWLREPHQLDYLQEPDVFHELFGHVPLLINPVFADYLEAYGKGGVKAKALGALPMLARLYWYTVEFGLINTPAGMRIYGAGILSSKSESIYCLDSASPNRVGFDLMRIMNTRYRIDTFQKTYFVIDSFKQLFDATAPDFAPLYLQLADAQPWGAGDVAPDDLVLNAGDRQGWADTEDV
# T3: cPAH D139A (Chromobacterium violaceum, UniProt P30967, D139A)
# T3 sequence (P30967 1-297 D139A): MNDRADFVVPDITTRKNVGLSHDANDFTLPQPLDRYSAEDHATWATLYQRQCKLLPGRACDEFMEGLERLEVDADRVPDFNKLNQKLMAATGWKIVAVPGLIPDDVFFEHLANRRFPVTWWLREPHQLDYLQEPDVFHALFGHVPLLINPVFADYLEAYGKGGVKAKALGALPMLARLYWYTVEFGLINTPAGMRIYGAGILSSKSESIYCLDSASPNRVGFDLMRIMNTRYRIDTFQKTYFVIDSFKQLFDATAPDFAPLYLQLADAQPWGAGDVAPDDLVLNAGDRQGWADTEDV
# T4: wild-type cPAH (Chromobacterium violaceum, UniProt P30967)
# T4 sequence (P30967 1-297): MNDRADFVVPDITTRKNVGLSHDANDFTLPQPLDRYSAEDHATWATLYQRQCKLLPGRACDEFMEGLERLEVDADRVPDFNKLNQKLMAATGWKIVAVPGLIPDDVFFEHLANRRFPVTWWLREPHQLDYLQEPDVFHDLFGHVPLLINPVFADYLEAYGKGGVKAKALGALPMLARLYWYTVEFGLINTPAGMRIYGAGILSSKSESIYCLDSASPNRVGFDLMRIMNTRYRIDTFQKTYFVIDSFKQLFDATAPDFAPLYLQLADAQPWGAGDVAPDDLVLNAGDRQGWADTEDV
# T5: cPAH D139K (Chromobacterium violaceum, UniProt P30967, D139K)
# T5 sequence (P30967 1-297 D139K): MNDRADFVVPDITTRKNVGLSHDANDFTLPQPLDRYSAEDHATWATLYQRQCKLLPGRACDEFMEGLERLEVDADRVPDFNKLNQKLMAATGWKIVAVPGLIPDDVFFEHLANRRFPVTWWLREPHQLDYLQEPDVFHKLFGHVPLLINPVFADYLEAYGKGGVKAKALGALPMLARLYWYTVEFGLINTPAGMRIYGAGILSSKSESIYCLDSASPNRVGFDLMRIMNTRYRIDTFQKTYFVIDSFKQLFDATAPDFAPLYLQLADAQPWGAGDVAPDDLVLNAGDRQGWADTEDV
# Key:
# [1] = molecular target: T1, cPAH D139N; test: Steady-state kinetics of phenylalanine hydroxylation; format: biochemical; details: read-out: KM (DMPH), DMPH4 varied at saturated Phe (1 mM), 20 °C, pH 7.4
# [2] = molecular target: T2, cPAH D139E; test: as above; format: biochemical; details: read-out: KM (DMPH), DMPH4 varied at saturated Phe (1 mM), 20 °C, pH 7.4
# [3] = molecular target: T3, cPAH D139A; test: as above; format: biochemical; details: read-out: KM (DMPH), DMPH4 varied at saturated Phe (1 mM), 20 °C, pH 7.4
# [4] = molecular target: T4, wild-type cPAH; test: ITC, Fe; format: binding; details: anaerobic, 25 °C, 2.5 mM TCEP
# Method in brief: (§1)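 Untagged cPAH (wild type or Asp139 point mutant), expressed from pET3a and purified by anion-exchange and size-exclusion chromatography, in apo form. Anaerobic ITC under argon at 25 °C: 500 μM ferrous ammonium sulfate in dialysis buffer with 2.5 mM TCEP titrated into 50 μM protein containing 2.5 mM TCEP. 18 injections of 2 μL, 180 s apart.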
# [5] = molecular target: T3, cPAH D139A; test: ITC, Fe; format: binding
# Method in brief: as §1
# [6] = molecular target: T2, cPAH D139E; test: ITC, Fe; format: binding
# Method in brief: as §1
# [7] = molecular target: T5, cPAH D139K; test: ITC, Fe; format: binding
# Method in brief: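 Untagged apo cPAH D139K, purified by anion-exchange and size-exclusion chromatography. Anaerobic ITC under argon at 25 °C with 2.5 mM TCEP in titrant and in 50 μM protein. FeSO4 titrated at 10-fold excess (500 μM) and again at 20-fold excess over protein. 18 injections of 2 μL, 180 s apart.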
# [8] = molecular target: T1, cPAH D139N; test: ITC, Fe; format: binding; details: anaerobic, 25 °C, 2.5 mM TCEP
# Method in brief: as §1
# [9] = Steady-state kinetics: turnover; format: biochemical, Chromobacterium violaceum; details: for fold lower kcat relative to wild-type cPAH / kcat: enzyme variant as labelled; for kcat: DMPH4 cofactor, 20 °C, pH 7.4
# Method in brief: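 Phenylalanine hydroxylation followed by tyrosine formation at 275 nm (ε275 = 1405 L mol−1 cm−1) at 20 ± 1 °C. Enzyme ranged from 1 μM (wild type) to 30 μM (D139A), with 5-fold molar excess of ferrous ammonium sulfate, 5 mM DTT and 1000 units/mL catalase in 0.1 M O2-saturated Na-HEPES, pH 7.4. DMPH4 was varied at 1 mM Phe, and Phe was varied at 350 μM DMPH4. Triplicates were fit to Michaelis–Menten and reported as mean ± SD of three independent experiments.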
# [10] = 20-fold excess of FeSO4, anaerobic, 25 °C, 2.5 mM TCEP
molecule,measurement,setting,value
"CC1Nc2nc(N)[nH]c(=O)c2NC1C (centres unmarked) [DMPH, 6,7-dimethyl-5,6,7,8-tetrahydropterine]",Km,[1],262 ± 41 µM
same,Km,[2],236 ± 38 µM
same,Km,[3],254 ± 47 µM
"O=S(=O)([O-])[O-].O=S(=O)([O-])[O-].[Fe+2].[NH4+].[NH4+] [Fe(II), ferrous ammonium sulfate]",Kd,[4],151 ± 30 nM
same,N (ITC stoichiometry),[4],0.8
same,ΔH,[4],–4.0 ± 0.1 kcal mol^–1
same,ΔS,[4],18 cal mol^–1
same,fold increase in Kd for iron vs wild type,[5],~6 fold
same,Kd,"[5]; anaerobic, 25 °C, 2.5 mM TCEP",944 ± 170 nM
same,N (ITC stoichiometry),"[5]; anaerobic, 25 °C, 2.5 mM TCEP",0.9
same,ΔH,"[5]; anaerobic, 25 °C, 2.5 mM TCEP",–2.5 ± 0.1 kcal mol^–1
same,ΔS,"[5]; anaerobic, 25 °C, 2.5 mM TCEP",19 cal mol^–1
same,fold increase in Kd for iron vs wild type,[6],~4 fold
same,Kd,"[6]; anaerobic, 25 °C, 2.5 mM TCEP",479 ± 170 nM
same,N (ITC stoichiometry),"[6]; anaerobic, 25 °C, 2.5 mM TCEP",0.8
same,ΔH,"[6]; anaerobic, 25 °C, 2.5 mM TCEP",–1.5 ± 0.1 kcal mol^–1
same,ΔS,"[6]; anaerobic, 25 °C, 2.5 mM TCEP",24 cal mol^–1
same,fold reduction in binding affinity for iron vs wild type,[7],~500 fold
same,iron binding (ITC isotherm),[7]; 10-fold excess of FeSO4 (500 µM),no binding was observed
same,Kd,[7]; [10],76500 ± 700 nM
same,N (ITC stoichiometry),[7]; [10],1
same,ΔH,[7]; [10],1.4 ± 0.6 kcal mol^–1
same,ΔS,[7]; [10],23 cal mol^–1
same,Kd,[8],139 ± 60 nM
same,N (ITC stoichiometry),[8],0.7
same,ΔH,[8],–4.5 ± 0.3 kcal mol^–1
same,ΔS,[8],16 cal mol^–1
"D139N (protein, UniProt P30967 1-297, looked up, variant D139N) Phenylalanine-4-hydroxylase: MNDRADFVVPDITTRKNVGLSHDANDFTLPQPLDRYSAEDHATWATLYQRQCKLLPGRACDEFMEGLERLEVDADRVPDFNKLNQKLMAATGWKIVAVPGLIPDDVFFEHLANRRFPVTWWLREPHQLDYLQEPDVFHNLFGHVPLLINPVFADYLEAYGKGGVKAKALGALPMLARLYWYTVEFGLINTPAGMRIYGAGILSSKSESIYCLDSASPNRVGFDLMRIMNTRYRIDTFQKTYFVIDSFKQLFDATAPDFAPLYLQLADAQPWGAGDVAPDDLVLNAGDRQGWADTEDV",fold lower kcat relative to wild-type cPAH,[9],~16 fold
same,kcat,[9],1.2 ± 0.1 s^–1
"D139A (protein, UniProt P30967 1-297, looked up, variant D139A) Phenylalanine-4-hydroxylase: MNDRADFVVPDITTRKNVGLSHDANDFTLPQPLDRYSAEDHATWATLYQRQCKLLPGRACDEFMEGLERLEVDADRVPDFNKLNQKLMAATGWKIVAVPGLIPDDVFFEHLANRRFPVTWWLREPHQLDYLQEPDVFHALFGHVPLLINPVFADYLEAYGKGGVKAKALGALPMLARLYWYTVEFGLINTPAGMRIYGAGILSSKSESIYCLDSASPNRVGFDLMRIMNTRYRIDTFQKTYFVIDSFKQLFDATAPDFAPLYLQLADAQPWGAGDVAPDDLVLNAGDRQGWADTEDV",fold lower kcat relative to wild-type cPAH,[9],~100 fold
same,kcat,[9],0.19 ± 0.01 s^–1
"D139E (protein, UniProt P30967 1-297, looked up, variant D139E) Phenylalanine-4-hydroxylase: MNDRADFVVPDITTRKNVGLSHDANDFTLPQPLDRYSAEDHATWATLYQRQCKLLPGRACDEFMEGLERLEVDADRVPDFNKLNQKLMAATGWKIVAVPGLIPDDVFFEHLANRRFPVTWWLREPHQLDYLQEPDVFHELFGHVPLLINPVFADYLEAYGKGGVKAKALGALPMLARLYWYTVEFGLINTPAGMRIYGAGILSSKSESIYCLDSASPNRVGFDLMRIMNTRYRIDTFQKTYFVIDSFKQLFDATAPDFAPLYLQLADAQPWGAGDVAPDDLVLNAGDRQGWADTEDV",fold lower kcat relative to wild-type cPAH,[9],10 fold
same,kcat,[9],1.9 ± 0.1 s^–1
"D139K (protein, UniProt P30967 1-297, looked up, variant D139K) Phenylalanine-4-hydroxylase: MNDRADFVVPDITTRKNVGLSHDANDFTLPQPLDRYSAEDHATWATLYQRQCKLLPGRACDEFMEGLERLEVDADRVPDFNKLNQKLMAATGWKIVAVPGLIPDDVFFEHLANRRFPVTWWLREPHQLDYLQEPDVFHKLFGHVPLLINPVFADYLEAYGKGGVKAKALGALPMLARLYWYTVEFGLINTPAGMRIYGAGILSSKSESIYCLDSASPNRVGFDLMRIMNTRYRIDTFQKTYFVIDSFKQLFDATAPDFAPLYLQLADAQPWGAGDVAPDDLVLNAGDRQGWADTEDV",catalytic activity (hydroxylation of phenylalanine to tyrosine),[9]; nonenzymatic amounts of protein required for minimal tyrosine formation,inactive
"wild type: wild-type phenylalanine hydroxylase from Chromobacterium violaceum (cPAH) (protein, UniProt P30967 1-297, looked up) Phenylalanine-4-hydroxylase: MNDRADFVVPDITTRKNVGLSHDANDFTLPQPLDRYSAEDHATWATLYQRQCKLLPGRACDEFMEGLERLEVDADRVPDFNKLNQKLMAATGWKIVAVPGLIPDDVFFEHLANRRFPVTWWLREPHQLDYLQEPDVFHDLFGHVPLLINPVFADYLEAYGKGGVKAKALGALPMLARLYWYTVEFGLINTPAGMRIYGAGILSSKSESIYCLDSASPNRVGFDLMRIMNTRYRIDTFQKTYFVIDSFKQLFDATAPDFAPLYLQLADAQPWGAGDVAPDDLVLNAGDRQGWADTEDV",kcat,[9],18.6 ± 0.1 s^–1
